Laboratory results as given in ChEMBL document CHEMBL1687824, “Overexpression of patA and patB, which encode ABC transporters, is associated with fluoroquinolone resistance in clinical isolates of Streptococcus pneumoniae” (2011).
≈ marks a conversion by molar mass, not a printed value.

Experiments:
Streptococcus pneumoniae [1] = test: Antibacterial activity against Streptococcus pneumoniae M300 overexpressing patA, patB and inactivated patA with single mutation by standardized agar doubling dilution method in presence of 50 uM sodium orthovanadate efflux pump inhibitor; assay type: functional
Outline: (§1)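 MICs determined by BSAC standardized agar doubling dilution. Strains were grown in brain heart infusion broth for 24 h at 37°C in 5% CO2. Inhibitor arms had reserpine at 20 μg/ml or sodium orthovanadate at 50 μM in the agar. Mutants were made by transforming magellan2 insertion amplimers into clinical isolates and selecting on spectinomycin 100 mg/liter, with a no-DNA spontaneous-mutation control.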

Streptococcus pneumoniae [2] = test: Antibacterial activity against dye-resistant Streptococcus pneumoniae by standardized agar doubling dilution method; assay type: functional
Outline: (§2)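 MIC by agar doubling dilution following BSAC guidelines. Strains grown in brain heart infusion broth 24 h at 37°C in 5% CO2. Where an efflux pump inhibitor applies, MIC redetermined with reserpine at 20 μg/ml or sodium orthovanadate at 50 μM. Synergy taken as a fall in MIC of ≥2 dilutions with inhibitor present. Dye resistance defined relative to R6 (both dyes ≥2 dilutions higher).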

Streptococcus pneumoniae [3] = test: Antibacterial activity against fluoroquinolone, dye-resistant Streptococcus pneumoniae M45 overexpressing patA, patB by standardized agar doubling dilution method; assay type: functional; outline: as §2
Streptococcus pneumoniae [4] = test: Antibacterial activity against Streptococcus pneumoniae M307 overexpressing patA, patB and inactivated patB with single mutation by standardized agar doubling dilution method in presence of 20 ug/ml reserpine efflux pump inhibitor; assay type: functional; outline: as §1
Streptococcus pneumoniae [5] = test: Antibacterial activity against fluoroquinolone-resistant Streptococcus pneumoniae M79 FQ-R overexpressing patA, patB by standardized agar doubling dilution method in presence of 20 ug/ml reserpine efflux pump inhibitor; assay type: functional
Outline: (§3)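 Clinical S. pneumoniae isolates grown in BHI broth 24 h at 37°C in 5% CO2. MICs by agar doubling dilution per BSAC guidelines, alone or with efflux inhibitor reserpine (20 μg/ml) or sodium orthovanadate (50 μM). Synergy defined as ≥2-dilution MIC reduction in presence of inhibitor.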

Streptococcus pneumoniae [6] = test: Antibacterial activity against Streptococcus pneumoniae M298 overexpressing patA, patB and inactivated patA with single mutation by standardized agar doubling dilution method; assay type: functional; outline: as §1
Streptococcus pneumoniae [7] = test: Antibacterial activity against fluoroquinolone, dye-resistant Streptococcus pneumoniae M74 overexpressing patA, patB by standardized agar doubling dilution method; assay type: functional; outline: as §2
Streptococcus pneumoniae [8] = test: Antibacterial activity against Streptococcus pneumoniae M319 overexpressing patA, patB and inactivated patB with single mutation by standardized agar doubling dilution method in presence of 50 uM sodium orthovanadate efflux pump inhibitor; assay type: functional
Outline: (§4)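 MICs were determined by BSAC agar doubling dilution in the presence of sodium orthovanadate at 50 μM. Cultures were grown in BHI broth for 24 h at 37°C in 5% CO2, with R6 as control. Synergy was defined as an MIC reduction of ≥2 dilutions with the inhibitor present.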

Streptococcus pneumoniae [9] = test: Antibacterial activity against fluoroquinolone-resistant Streptococcus pneumoniae M79 FQ-R overexpressing patA, patB by standardized agar doubling dilution method in presence of 50 uM sodium orthovanadate efflux pump inhibitor; assay type: functional; outline: as §3
Streptococcus pneumoniae [10] = test: Antibacterial activity against fluoroquinolone, dye-resistant Streptococcus pneumoniae M50 overexpressing patA, patB by standardized agar doubling dilution method in presence of 50 uM sodium orthovanadate efflux pump inhibitor; assay type: functional; outline: as §2
Streptococcus pneumoniae [11] = test: Antibacterial activity against dye-resistant Streptococcus pneumoniae M55 DR overexpressing patA, patB by standardized agar doubling dilution method; assay type: functional
Outline: (§5)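 MICs were determined by agar doubling dilution following BSAC guidelines, with no efflux inhibitor. Strains were grown in brain heart infusion broth for 24 h at 37°C in 5% CO2. Species identity was confirmed by Gram stain, optochin sensitivity and capsule test. Control strain R6 was tested alongside.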

Streptococcus pneumoniae [12] = test: Antibacterial activity against dye-resistant Streptococcus pneumoniae by standardized agar doubling dilution method in presence of 50 uM sodium orthovanadate efflux pump inhibitor; assay type: functional; outline: as §2
Streptococcus pneumoniae [13] = test: Antibacterial activity against Streptococcus pneumoniae M301 overexpressing patA, patB and inactivated patA with single mutation by standardized agar doubling dilution method; assay type: functional; outline: as §1
Streptococcus pneumoniae [14] = test: Antibacterial activity against fluoroquinolone, dye-resistant Streptococcus pneumoniae M50 overexpressing patA, patB by standardized agar doubling dilution method; assay type: functional; outline: as §2
Streptococcus pneumoniae [15] = test: Antibacterial activity against Streptococcus pneumoniae M314 overexpressing patA, patB and inactivated patA with single mutation by standardized agar doubling dilution method; assay type: functional; outline: as §1
Streptococcus pneumoniae [16] = test: Antibacterial activity against Streptococcus pneumoniae M303 overexpressing patA, patB and inactivated patA with single mutation by standardized agar doubling dilution method in presence of 20 ug/ml reserpine efflux pump inhibitor; assay type: functional; outline: as §1
Streptococcus pneumoniae [17] = test: Antibacterial activity against Streptococcus pneumoniae M46B overexpressing patA, patB and inactivated patB with single mutation by standardized agar doubling dilution method in presence of 50 uM sodium orthovanadate efflux pump inhibitor; assay type: functional; outline: as §4
Streptococcus pneumoniae [18] = test: Antibacterial activity against Streptococcus pneumoniae M298 overexpressing patA, patB and inactivated patA with single mutation by standardized agar doubling dilution method in presence of 50 uM sodium orthovanadate efflux pump inhibitor
Streptococcus pneumoniae [19] = test: Antibacterial activity against fluoroquinolone, dye-resistant Streptococcus pneumoniae M42 overexpressing patA, patB by standardized agar doubling dilution method in presence of 50 uM sodium orthovanadate efflux pump inhibitor; assay type: functional; outline: as §2
Streptococcus pneumoniae [20] = test: Antibacterial activity against fluoroquinolone, dye-resistant Streptococcus pneumoniae M42 overexpressing patA, patB by standardized agar doubling dilution method; assay type: functional; outline: as §2
Streptococcus pneumoniae [21] = test: Antibacterial activity against Streptococcus pneumoniae M298 overexpressing patA, patB and inactivated patA with single mutation by standardized agar doubling dilution method
Streptococcus pneumoniae [22] = test: Antibacterial activity against Streptococcus pneumoniae M306 overexpressing patA, patB and inactivated patB with single mutation by standardized agar doubling dilution method in presence of 20 ug/ml reserpine efflux pump inhibitor; assay type: functional; outline: as §1
Streptococcus pneumoniae [23] = test: Antibacterial activity against Streptococcus pneumoniae M318 overexpressing patA, patB and inactivated patA with single mutation by standardized agar doubling dilution method; assay type: functional; outline: as §5
Streptococcus pneumoniae [24] = test: Antibacterial activity against fluoroquinolone, dye-resistant Streptococcus pneumoniae M86 overexpressing patA, patB by standardized agar doubling dilution method; assay type: functional; outline: as §2
Streptococcus pneumoniae [25] = test: Antibacterial activity against Streptococcus pneumoniae M314 overexpressing patA, patB and inactivated patA with single mutation by standardized agar doubling dilution method in presence of 20 ug/ml reserpine efflux pump inhibitor; assay type: functional; outline: as §1
Streptococcus pneumoniae [26] = test: Antibacterial activity against Streptococcus pneumoniae M55B overexpressing patA, patB and inactivated patB with single mutation by standardized agar doubling dilution method in presence of 20 ug/ml reserpine efflux pump inhibitor; assay type: functional
Outline: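 MICs were determined by BSAC agar doubling dilution in the presence of reserpine at 20 μg/ml. Strains were grown in BHI broth for 24 h at 37°C in 5% CO2, with R6 as control. Synergy was defined as an MIC drop of ≥2 dilutions with the inhibitor.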

Streptococcus pneumoniae [27] = test: Antibacterial activity against fluoroquinolone-resistant Streptococcus pneumoniae M97 FQ-R overexpressing patA, patB by standardized agar doubling dilution method; assay type: functional
Outline: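 MIC by agar doubling dilution per BSAC guidelines; strains pregrown in brain heart infusion broth 24 h, 37°C, 5% CO2. MICs measured alone and with efflux pump inhibitors reserpine (20 μg/ml) or sodium orthovanadate (50 μM); synergy defined as ≥2-dilution MIC reduction in presence of inhibitor.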

Streptococcus pneumoniae [28] = test: Antibacterial activity against Streptococcus pneumoniae M55B overexpressing patA, patB and inactivated patB with single mutation by standardized agar doubling dilution method; assay type: functional; outline: as §5

CC[n+]1c(-c2ccccc2)c2cc(N)ccc2c2ccc(N)cc21.[Br-] [HOMIDIUM BROMIDE]
MIC (Streptococcus pneumoniae [1]): 0.5 µg/mL | MIC (Streptococcus pneumoniae [2]): 16 µg/mL | MIC90 (Streptococcus pneumoniae [2]): 16 µg/mL | MIC (Streptococcus pneumoniae [3]): 4 µg/mL | MIC (Streptococcus pneumoniae [4]): 0.5 µg/mL | MIC (Streptococcus pneumoniae [5]): 0.5 µg/mL | MIC (Streptococcus pneumoniae [6]): 0.5 µg/mL | MIC (Streptococcus pneumoniae [7]): 4 µg/mL | MIC (Streptococcus pneumoniae [8]): 0.5 µg/mL | MIC (Streptococcus pneumoniae [9]): 0.5 µg/mL | MIC (Streptococcus pneumoniae [10]): 1 µg/mL | MIC (Streptococcus pneumoniae [11]): 16 µg/mL | MIC (Streptococcus pneumoniae [12]): 1 µg/mL | MIC90 (Streptococcus pneumoniae [12]): 1 µg/mL | MIC (Streptococcus pneumoniae [13]): 0.5 µg/mL | MIC (Streptococcus pneumoniae [14]): 4 µg/mL | MIC (Streptococcus pneumoniae [15]): 0.5 µg/mL | MIC (Streptococcus pneumoniae [16]): 0.5 µg/mL | MIC (Streptococcus pneumoniae [17]): 0.5 µg/mL | MIC (Streptococcus pneumoniae [18]): 0.5 µg/mL | MIC (Streptococcus pneumoniae [19]): 1 µg/mL | MIC (Streptococcus pneumoniae [20]): 8 µg/mL | MIC (Streptococcus pneumoniae [21]): 0.5 µg/mL | MIC (Streptococcus pneumoniae [22]): 0.5 µg/mL | MIC (Streptococcus pneumoniae [23]): 0.5 µg/mL | MIC (Streptococcus pneumoniae [24]): 4 µg/mL | MIC (Streptococcus pneumoniae [25]): 0.5 µg/mL | MIC (Streptococcus pneumoniae [26]): 0.5 µg/mL | MIC (Streptococcus pneumoniae [27]): 4 µg/mL | MIC (Streptococcus pneumoniae [28]): 0.5 µg/mL

O=C(O)c1cn(C2CC2)c2cc(N3CCNCC3)c(F)cc2c1=O [CIPROFLOXACIN]
MIC (Streptococcus pneumoniae [1]): 2 µg/mL | MIC (Streptococcus pneumoniae [2]): 0.25 µg/mL (≈ 0.754 µM) | MIC90 (Streptococcus pneumoniae [2]): 0.25 µg/mL (≈ 0.754 µM) | MIC (Streptococcus pneumoniae [3]): 4 µg/mL (≈ 12.1 µM) | MIC (Streptococcus pneumoniae [4]): 8 µg/mL | MIC (Streptococcus pneumoniae [5]): 32 µg/mL | MIC (Streptococcus pneumoniae [6]): 8 µg/mL (≈ 24.1 µM) | MIC (Streptococcus pneumoniae [7]): 64 µg/mL (≈ 193 µM) | MIC (Streptococcus pneumoniae [8]): 16 µg/mL | MIC (Streptococcus pneumoniae [9]): 16 µg/mL | MIC (Streptococcus pneumoniae [10]): 32 µg/mL | MIC (Streptococcus pneumoniae [11]): 0.25 µg/mL (≈ 0.754 µM) | MIC90 (Streptococcus pneumoniae [12]): 0.5 µg/mL | MIC (Streptococcus pneumoniae [13]): 8 µg/mL (≈ 24.1 µM) | MIC (Streptococcus pneumoniae [14]): 64 µg/mL (≈ 193 µM) | MIC (Streptococcus pneumoniae [15]): 8 µg/mL (≈ 24.1 µM) | MIC (Streptococcus pneumoniae [16]): 1 µg/mL | MIC (Streptococcus pneumoniae [17]): 0.12 µg/mL | MIC (Streptococcus pneumoniae [18]): 8 µg/mL | MIC (Streptococcus pneumoniae [19]): 16 µg/mL | MIC (Streptococcus pneumoniae [20]): 64 µg/mL (≈ 193 µM) | MIC (Streptococcus pneumoniae [21]): 8 µg/mL (≈ 24.1 µM) | MIC (Streptococcus pneumoniae [22]): 4 µg/mL | MIC (Streptococcus pneumoniae [23]): 16 µg/mL (≈ 48.3 µM) | MIC (Streptococcus pneumoniae [24]): 2 µg/mL (≈ 6.04 µM) | MIC (Streptococcus pneumoniae [25]): 8 µg/mL | MIC (Streptococcus pneumoniae [26]): 2 µg/mL | MIC (Streptococcus pneumoniae [27]): 8 µg/mL (≈ 24.1 µM) | MIC (Streptococcus pneumoniae [28]): 2 µg/mL (≈ 6.04 µM)
